Experimental data gathered from unrelated publications.
Compare with care: the assays were run in different laboratories.

SMILES | assay | system | conditions | endpoint | value
CCOC(=O)C1=C(CN2CCC[C@@H]2C(=O)Nc2ccc(B(O)O)cc2)NC(c2nccs2)=N[C@H]1c1ccc(F)cc1Br |  | CD-1 mouse, plasma | intravenous, 2 mg/kg | MRT(0-inf) | 0.57 h
CC[C@H](C)[C@H](NC(=O)[C@@H]1CCCN1C(=O)CNC(=O)[C@H](Cc1ccccc1)NC(=O)[C@H](CC(N)=O)NC(=O)[C@H](CC(N)=O)NC(=O)[C@H](CO)NC(=O)[C@H](CO)NC(=O)[C@H](Cc1c[nH]cn1)NC(=O)[C@H](CCCNC(=N)N)NC(=O)[C@H](CC(C)C)NC(=O)[C@H](Cc1ccccc1)NC(=O)[C@H](CCC(=O)O)NC(=O)[C@H](C)NC(=O)[C@H](CC(C)C)NC(=O)[C@H](CCCNC(=N)N)NC(=O)[C@H](CCC(N)=O)NC(=O)[C@@H](NC(=O)[C@H](C)NC(=O)[C@@H]1CSSC[C@H](NC(=O)[C@H](CCCCN)NC(=O)CC[C@H](NC(=O)CCCCCCCCCCCCCCCCCCC(=O)O)C(=O)O)C(=O)N[C@@H](CC(N)=O)C(=O)N[C@@H]([C@@H](C)O)C(=O)N[C@@H](C)C(=O)N[C@@H]([C@@H](C)O)C(=O)N1)[C@@H](C)O)C(=O)N[C@@H](CC(C)C)C(=O)N1CCC[C@H]1C(=O)N1CCC[C@H]1C(=O)N[C@H](C(=O)N[C@@H](CC(N)=O)C(=O)N[C@H](C(=O)NCC(=O)N[C@@H](CO)C(=O)N[C@@H](CC(N)=O)C(=O)N[C@H](C(=O)N1CCC[C@H]1C(N)=O)[C@@H](C)O)C(C)C)[C@@H](C)O |  | cynomolgus monkey, plasma | subcutaneous, 20 nmol/kg, single dose | AUC(0-inf) | 39.3 µM·h
Cc1nc2ccc(OCc3ccc(C(F)(F)F)cc3)cc2[nH]1 |  | male BALB/c mouse, plasma | intravenous, 1 mg/kg | MRT(0-inf) | 1.54 h
O=c1c2c([nH]c3cc(OCc4ccc(OC(F)(F)F)cc4)ccc13)CCCC2 | metabolic stability | human, liver microsomes | 1 µM, pH 7.4 | half-life | 0.627 h
COC1=CC(c2ccc[nH]2)=N/C1=C\c1[nH]c(Cc2ccc(OC(F)(F)F)cc2)cc1Cc1ccc(OC(F)(F)F)cc1 |  | male CD-1 mouse, plasma | oral, 40 mg/kg, single dose | MRT(0-t) | 23.1 h
OCc1nc2ccc(NCc3ccc(C(F)(F)F)cc3)cc2[nH]1 |  | male BALB/c mouse, plasma | oral, 10 mg/kg | MRT(0-inf) | 1.9 h
CCCCCCOc1ccc2c(=O)c3c([nH]c2c1)CCCC3 | metabolic stability | human, liver microsomes | 1 µM, pH 7.4 | half-life | 0.25 h
COC1=CC(c2ccc[nH]2)=N/C1=C\c1cc(Cc2ccc(OC(F)(F)F)cc2)c(C)[nH]1.Cl |  | male CD-1 mouse, liver | oral, 40 mg/kg, single dose | MRT(0-t) | 34.8 h
NCc1cc2c(cc1F)C(=O)N(C1CCC(=O)NC1=O)C2 (stereo not drawn) |  | male cynomolgus monkey, plasma | oral, 0.3 mg/kg | AUC(0-inf) | 5.5 ng·h/mL
